# Results as given in ChEMBL document CHEMBL1128699, “Inhibition of the EGF-stimulated cellular proliferation of ER 22 cells by hydroxybiphenyl derivatives” (J Med Chem, 1995).
# Tests used:
# [1] = molecular target: T1, Epidermal growth factor receptor (Homo sapiens, UniProt P00533); experiment: In vitro inhibition of intrinsic tyrosine protein kinase activity of the Epidermal growth factor receptor using […]
# Summary of the method: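 Enzyme source was ER 22 membranes purified on 32% sucrose. Reaction buffer: 20 mM Hepes pH 7.4, 1 mM MnCl2, 0.1 mg/mL BSA, 100 ng/mL EGF. Receptor was preincubated with EGF for 10 min at room temperature, then inhibitor was added. It was stopped with TCA; supernatant was spotted on phosphocellulose paper, washed in phosphoric acid and counted by scintillation.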
# [2] = molecular target: T1, Epidermal growth factor receptor; conditions: 10 uM
# [3] = molecular target: T1, Epidermal growth factor receptor; conditions: 10 uM; remark: listed apart in the source
# [4] = molecular target: T1, Epidermal growth factor receptor; experiment: Inhibition of Epidermal growth factor receptor activity against […] at 10 uM
# [5] = molecular target: T1, Epidermal growth factor receptor; conditions: 5 uM
# [6] = molecular target: T1, Epidermal growth factor receptor; conditions: 10 uM; remark: listed apart in the source
# [7] = molecular target: T1, Epidermal growth factor receptor; conditions: 10 uM; remark: listed apart in the source
# [8] = molecular target: T1, Epidermal growth factor receptor; conditions: 1.25 uM
# [9] = molecular target: T1, Epidermal growth factor receptor; conditions: 5 uM; remark: listed apart in the source
# T1 sequence (P00533 whole entry): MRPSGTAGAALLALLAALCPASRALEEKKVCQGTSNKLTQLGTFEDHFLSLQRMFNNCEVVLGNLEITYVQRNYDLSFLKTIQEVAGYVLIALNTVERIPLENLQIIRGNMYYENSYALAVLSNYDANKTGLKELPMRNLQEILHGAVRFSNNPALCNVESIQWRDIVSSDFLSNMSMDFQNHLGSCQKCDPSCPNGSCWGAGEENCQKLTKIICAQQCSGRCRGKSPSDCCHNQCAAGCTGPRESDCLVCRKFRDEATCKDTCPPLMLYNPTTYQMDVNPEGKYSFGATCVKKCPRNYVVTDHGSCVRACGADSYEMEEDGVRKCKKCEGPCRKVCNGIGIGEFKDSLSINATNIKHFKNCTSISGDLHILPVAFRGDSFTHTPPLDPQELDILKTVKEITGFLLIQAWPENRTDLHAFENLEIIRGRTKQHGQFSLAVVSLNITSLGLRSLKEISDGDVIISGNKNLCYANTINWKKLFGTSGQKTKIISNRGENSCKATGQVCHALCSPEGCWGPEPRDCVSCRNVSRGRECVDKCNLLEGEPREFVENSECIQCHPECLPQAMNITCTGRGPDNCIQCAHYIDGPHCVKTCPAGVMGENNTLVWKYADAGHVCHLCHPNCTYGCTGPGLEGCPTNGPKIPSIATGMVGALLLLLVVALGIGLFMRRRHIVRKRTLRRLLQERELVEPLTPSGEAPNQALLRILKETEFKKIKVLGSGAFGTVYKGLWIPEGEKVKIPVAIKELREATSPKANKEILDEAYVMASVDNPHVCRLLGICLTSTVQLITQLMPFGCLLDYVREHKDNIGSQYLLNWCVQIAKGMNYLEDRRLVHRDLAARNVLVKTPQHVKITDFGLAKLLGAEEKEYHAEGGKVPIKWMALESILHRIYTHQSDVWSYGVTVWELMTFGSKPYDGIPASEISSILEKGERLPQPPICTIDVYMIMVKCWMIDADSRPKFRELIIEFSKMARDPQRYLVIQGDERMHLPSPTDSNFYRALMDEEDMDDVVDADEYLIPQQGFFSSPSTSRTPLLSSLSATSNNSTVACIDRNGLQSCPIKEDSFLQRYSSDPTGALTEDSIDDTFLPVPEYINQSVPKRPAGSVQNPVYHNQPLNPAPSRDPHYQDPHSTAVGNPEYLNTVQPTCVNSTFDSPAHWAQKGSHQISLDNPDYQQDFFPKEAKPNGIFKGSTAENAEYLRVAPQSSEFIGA
smiles,measurement,setting,value
COC(=O)c1ccc(-c2cccc(-c3ccccc3)c2O)cc1,IC50,[1],> 20 µM
CC(COC(=O)c1ccc(-c2cc(O)cc(C(C)(C)C)c2)cc1)CC(C)(C)C (stereo not drawn),inhibition,[2],10%
CC(C)(C)c1cc(O)cc(-c2ccc(CO)cc2)c1,IC50,[1],> 10 µM
same,inhibition,[3],21%
COCOc1cc(C(C)(C)C)ccc1-c1ccc(C(=O)OC)cc1,IC50,[4],> 10 µM
CC(COC(=O)c1ccc(-c2ccc(-c3ccccc3)cc2O)cc1)CC(C)(C)C (stereo not drawn),inhibition,[5],27%
same,inhibition,[6],3%
COCOc1cc(-c2ccccc2)ccc1-c1ccc(C(=O)O)cc1,inhibition,[6],8%
COC(=O)c1ccc(-c2ccc(C(C)(C)C)cc2O)cc1,inhibition,[2],6%
CC(C)(C)c1ccc(-c2ccc(C(=O)O)cc2)c(O)c1,IC50,[1],> 10 µM
CC(C)(C)c1ccc(-c2ccc(C(=O)NCc3ccccc3)cc2)c(O)c1,IC50,[1],> 5 µM
same,inhibition,[7],57%
COCOc1cc(-c2ccccc2)ccc1-c1ccc(C(=O)OCC(C)CC(C)(C)C)cc1 (stereo not drawn),IC50,[1],> 20 µM
same,inhibition,[5],10%
O=C(O)c1ccc(-c2cc(O)cc(-c3ccccc3)c2)cc1,inhibition,[2],9%
O=C(NCc1ccccc1)c1ccc(-c2cccc(-c3ccccc3)c2O)cc1,IC50,[1],> 5 µM
COC(=O)c1ccc(-c2ccc(-c3ccccc3)cc2O)cc1,IC50,[1],14 µM
same,inhibition,[8],41%
COC(=O)c1ccc(-c2cc(O)cc(C(C)(C)C)c2)cc1,IC50,[1],> 10 µM
CC(C)(C)c1cc(O)cc(-c2ccc(C(=O)NCc3ccccc3)cc2)c1,IC50,[1],> 5 µM
O=C(NCc1ccccc1)c1ccc(-c2ccc(-c3ccccc3)cc2O)cc1,IC50,[1],> 1 µM
COCOc1c(-c2ccccc2)cccc1-c1ccc(C(=O)OCC(C)CC(C)(C)C)cc1 (stereo not drawn),inhibition,[6],16%
COCOc1cc(-c2ccccc2)ccc1-c1ccc(C(=O)OC)cc1,inhibition,[6],2%
COCOc1cc(C(C)(C)C)ccc1-c1ccc(C(=O)NCc2ccccc2)cc1,IC50,[1],> 5 µM
same,inhibition,[9],47%
CC(C)(C)c1cc(O)cc(-c2ccc(C(=O)O)cc2)c1,IC50,[1],> 50 µM
CC(COC(=O)c1ccc(-c2cc(O)cc(-c3ccccc3)c2)cc1)CC(C)(C)C (stereo not drawn),inhibition,[2],15%
O=C(NCc1ccccc1)c1ccc(-c2cc(O)cc(-c3ccccc3)c2)cc1,inhibition,[2],5%
CC(COC(=O)c1ccc(-c2ccc(C(C)(C)C)cc2O)cc1)CC(C)(C)C (stereo not drawn),inhibition,[5],25%
same,inhibition,[2],3%
COCOc1cc(C(C)(C)C)ccc1-c1ccc(C(=O)OCC(C)CC(C)(C)C)cc1 (stereo not drawn),IC50,[1],> 50 µM
CC(COC(=O)c1ccc(-c2cccc(-c3ccccc3)c2O)cc1)CC(C)(C)C (stereo not drawn),inhibition,[6],11%
COCOc1cc(-c2ccccc2)ccc1-c1ccc(C(=O)NCc2ccccc2)cc1,IC50,[1],> 1 µM
